{"source": "ChEMBL document CHEMBL4325827", "about": "“Bifidenone: Structure-Activity Relationship and Advanced Preclinical Candidate” (J Med Chem, 2018)", "key": {"[1]": {"experiment": "Toxicity in Crl:NU(NCr)-Foxn1 nu mouse xenografted with human LOX-IMVI cells assessed as mortality at 30 mg/kg, ip qd administered for 7 consecutive days", "type": "organism-based", "settings": "in vivo", "how_it_was_run": "(§1)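 Female athymic nude mice bearing subcutaneous xenografts started from cultured human tumor cells. Mice were split into vehicle and treatment groups once tumors reached about 75-200 mm3. Dosing was ip at 5-10 mL/kg in 22% ethanol, 38% PEG400, 40% 20 mM Na citrate pH 5.0. Deaths per group were recorded alongside maximum mean bodyweight loss.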"}, "[2]": {"experiment": "Toxicity in Crl:NU(NCr)-Foxn1 nu mouse xenografted with human […] cells assessed as maximum body weight loss at 60 mg/kg, ip qd administered for 3 consecutive days followed by 2 days of rest for 3 cycles measured after 3 days post dose relative to control", "type": "organism-based", "settings": "in vivo, 72 h", "how_it_was_run": "(§2)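 Female athymic nude mice bearing subcutaneous xenografts, started from cultured cells (NCI-H460, Calu-6, NCI-H69, LOX-IMVI) or from serially passaged tumour fragments (NCI-H522). Mice were grouped into vehicle and treatment arms at tumour volumes of about 75-200 mm3. Dosing was ip at 5-10 mL/kg in 22% ethanol, 38% PEG400, 40% 20 mM Na citrate pH 5.0. Caliper volumes were taken as (length × width2)/2. Treated and control delta weights were median tumour weight minus staging-day median.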"}, "[3]": {"experiment": "Toxicity in Crl:NU(NCr)-Foxn1 nu mouse xenografted with human Calu6 cells assessed as maximum body weight loss at 60 mg/kg, ip qd administered for 3 consecutive days followed by 2 days of rest for 4 cycles measured after 2 days post dose relative to control", "type": "organism-based", "settings": "in vivo, 48 h", "how_it_was_run": "as §2"}, "SF-295": {"tested_on": "SF-295", "experiment": "Antiproliferative activity against taxane-resistant human SF295 cells after 72 hrs by CellTiter 96 aqueous nonradioactive cell proliferation assay", "type": "functional, cell-based", "settings": "SF-295, 72 h", "how_it_was_run": "(§3)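 Antiproliferation in cultured tumour cells, at least 3 replicate wells per concentration per experiment. NCI-H460 came from ATCC. M14, NCI/ADR-RES, OVCAR-4, HCT-15, ACHN and SF-295 came from the National Cancer Institute. IC50 reported from single experiments where no SD is given.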"}, "[4]": {"experiment": "Toxicity in Crl:NU(NCr)-Foxn1 nu mouse xenografted with human […] cells assessed as maximum body weight loss at 40 mg/kg, ip qd administered for 3 consecutive days followed by 2 days of rest for 3 cycles measured after 7 days post dose relative to control", "type": "organism-based", "settings": "in vivo, 168 h", "how_it_was_run": "as §2"}, "HCT-15": {"tested_on": "HCT-15", "experiment": "Antiproliferative activity against taxane-resistant human HCT15 cells after 72 hrs by CellTiter 96 aqueous nonradioactive cell proliferation assay", "type": "functional, cell-based", "settings": "HCT-15, 72 h", "how_it_was_run": "as §3"}, "LOX IMVI": {"tested_on": "LOX IMVI", "experiment": "Antitumor activity against human LOXIMVI cells xenografted in Crl:NU(NCr)-Foxn1 nu mouse assessed as tumor growth inhibition at 30 mg/kg, ip qd relative to control", "settings": "read-out: TGI"}, "ACHN": {"tested_on": "ACHN", "experiment": "Potency index, ratio of paclitaxel IC50 to compound IC50 for taxane-resistant human ACHN cells after 72 hrs by CellTiter 96 aqueous nonradioactive cell proliferation assay", "type": "functional"}, "[5]": {"experiment": "Toxicity in Crl:NU(NCr)-Foxn1 nu mouse xenografted with human LOX-IMVI cells assessed as mortality at 40 mg/kg, ip qd administered for 5 consecutive days", "type": "organism-based", "settings": "in vivo", "how_it_was_run": "as §1"}, "[6]": {"experiment": "Toxicity in Crl:NU(NCr)-Foxn1 nu mouse xenografted with human […] cells assessed as maximum body weight loss at 50 mg/kg, ip qd administered for 3 consecutive days followed by 2 days of rest for 3 cycles measured after 7 days post dose relative to control", "type": "organism-based", "settings": "in vivo, 168 h", "how_it_was_run": "as §2"}, "Calu-6": {"tested_on": "Calu-6", "experiment": "(§4) Antitumor activity against human Calu6 cells xenografted in Crl:NU(NCr)-Foxn1 nu mouse assessed as tumor growth inhibition at 60 mg/kg, ip qd administered for 3 consecutive days followed by 2 days of rest for 4 cycles relative to control", "type": "functional", "settings": "Calu-6, ip, 48 h, read-out: TGI", "how_it_was_run": "as §2"}, "[7]": {"experiment": "Toxicity in Crl:NU(NCr)-Foxn1 nu mouse xenografted with human NCI-H460 cells assessed as maximum body weight loss at 40 mg/kg, ip qd administered for 3 consecutive days followed by 2 days of rest for 3 cycles measured after 7 days post dose relative to control", "type": "organism-based", "settings": "in vivo, 168 h", "how_it_was_run": "as §2"}, "NCI-H460": {"tested_on": "NCI-H460", "experiment": "Antitumor activity against human NCI-H460 cells xenografted in Crl:NU(NCr)-Foxn1 nu mouse assessed as tumor growth inhibition at 40 mg/kg, ip qd administered for 3 consecutive days followed by 2 days of rest for 3 cycles relative to control", "type": "functional", "settings": "48 h, read-out: TGI", "how_it_was_run": "as §2"}, "EKVX": {"tested_on": "EKVX", "experiment": "Potency index, ratio of paclitaxel IC50 to compound IC50 for taxane-resistant human EKVX cells after 72 hrs by CellTiter 96 aqueous nonradioactive cell proliferation assay", "type": "functional"}, "NCI-H69": {"tested_on": "NCI-H69", "experiment": "as §4, with “NCI-H69” for “Calu6”, “70 mg/kg, ip dosed on day 1 followed by 4 days rest and subsequently dosed at 70” for “60”, “2” for “4”", "type": "functional", "settings": "read-out: TGI", "how_it_was_run": "as §2"}, "NCI-H522 [8]": {"tested_on": "NCI-H522", "experiment": "Antitumor activity against human NCI-H522 cells xenografted in Crl:NU(NCr)-Foxn1 nu mouse assessed as tumor growth inhibition at 50 mg/kg, ip qd administered for 3 consecutive days followed by 2 days of rest for 3 cycles relative to control", "type": "functional", "settings": "48 h, read-out: TGI", "how_it_was_run": "as §2"}, "[9]": {"experiment": "Toxicity in Crl:NU(NCr)-Foxn1 nu mouse xenografted with human NCI-H460 cells assessed as mortality at 40 mg/kg, ip qd administered for 3 consecutive days followed by 2 days of rest for 3 cycles", "type": "organism-based", "settings": "in vivo, 48 h", "how_it_was_run": "as §1"}, "[10]": {"experiment": "Toxicity in Crl:NU(NCr)-Foxn1 nu mouse xenografted with human […] cells assessed as mortality at 40 mg/kg, ip qd administered for 3 consecutive days followed by 2 days of rest for 3 cycles", "type": "organism-based", "settings": "in vivo, 48 h", "how_it_was_run": "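Female athymic nude mice bearing subcutaneous NCI-H522 xenografts started from tumor fragments kept by continuous in vivo passage. Mice were grouped once tumors reached about 75-200 mm3. Dosing was ip at 5-10 mL/kg in 22% ethanol, 38% PEG400, 40% 20 mM Na citrate pH 5.0. Deaths per group were recorded with maximum mean bodyweight loss.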"}, "Tubulin (Sus scrofa)": {"biological_target": "Tubulin (Sus scrofa) (UniProt P02554+P02550)", "sequence (P02550 whole entry, looked up)": "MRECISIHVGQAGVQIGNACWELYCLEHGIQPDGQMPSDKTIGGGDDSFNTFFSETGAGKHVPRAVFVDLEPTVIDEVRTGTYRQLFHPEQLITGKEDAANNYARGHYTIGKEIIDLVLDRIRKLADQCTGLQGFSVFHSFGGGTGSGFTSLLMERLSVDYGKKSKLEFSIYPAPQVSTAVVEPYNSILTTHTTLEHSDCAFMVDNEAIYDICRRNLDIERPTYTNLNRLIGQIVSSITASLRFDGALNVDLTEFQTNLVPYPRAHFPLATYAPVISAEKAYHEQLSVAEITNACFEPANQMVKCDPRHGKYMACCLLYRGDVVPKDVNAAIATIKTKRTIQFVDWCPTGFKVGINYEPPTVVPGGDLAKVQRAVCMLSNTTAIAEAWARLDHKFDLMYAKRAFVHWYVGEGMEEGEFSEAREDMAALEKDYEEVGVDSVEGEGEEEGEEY", "sequence (P02554 whole entry, looked up)": "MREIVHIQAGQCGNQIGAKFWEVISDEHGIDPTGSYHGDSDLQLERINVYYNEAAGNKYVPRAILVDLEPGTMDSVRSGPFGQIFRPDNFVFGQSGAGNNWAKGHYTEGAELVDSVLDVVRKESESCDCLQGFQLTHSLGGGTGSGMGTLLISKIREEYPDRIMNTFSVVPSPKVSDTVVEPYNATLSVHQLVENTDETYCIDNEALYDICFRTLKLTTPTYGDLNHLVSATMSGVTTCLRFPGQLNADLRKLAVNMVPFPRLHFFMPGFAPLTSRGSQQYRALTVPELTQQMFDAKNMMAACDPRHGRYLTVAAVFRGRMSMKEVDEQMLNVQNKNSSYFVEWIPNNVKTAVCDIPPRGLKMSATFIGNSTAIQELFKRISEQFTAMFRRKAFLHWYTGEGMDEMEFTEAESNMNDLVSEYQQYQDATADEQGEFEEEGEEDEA", "experiment": "Inhibition of pig tubulin polymerization at 10 uM measured at 1 min intervals for 60 mins", "type": "protein assay", "how_it_was_run": "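Polymerization assay using porcine tubulin.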"}, "[11]": {"experiment": "Toxicity in Crl:NU(NCr)-Foxn1 nu mouse xenografted with human NCI-H460 cells assessed as mortality at 60 mg/kg, ip qd administered for 3 consecutive days followed by 2 days of rest for 3 cycles", "type": "organism-based", "settings": "in vivo, 48 h", "how_it_was_run": "as §1"}, "[12]": {"experiment": "Toxicity in Crl:NU(NCr)-Foxn1 nu mouse xenografted with human Calu6 cells assessed as maximum body weight loss at 50 mg/kg, ip qd administered for 3 consecutive days followed by 2 days of rest for 4 cycles measured after 17 days post dose relative to control", "type": "organism-based", "settings": "in vivo, 408 h", "how_it_was_run": "as §2"}, "NCI-H522 [13]": {"tested_on": "NCI-H522", "experiment": "Antitumor activity against human NCI-H522 cells xenografted in Crl:NU(NCr)-Foxn1 nu mouse assessed as tumor growth inhibition at 40 mg/kg, ip qd administered for 3 consecutive days followed by 2 days of rest for 3 cycles relative to control", "type": "functional", "settings": "48 h, read-out: TGI", "how_it_was_run": "as §2"}}, "note": "Active and inactive are the calls of the source. The rule behind the calls is not given here.", "data": [{"smiles": "C=CC[C@H]1C[C@]2([C@H](C)Cc3cc(O)c(OC)cc3F)OCOC2=CC1=O", "values": [{"measurement": "Activity", "setting": "[1]", "value": "Non-Toxic"}, {"measurement": "Activity", "setting": "[2]", "value": 9, "unit": "%"}, {"measurement": "Activity", "setting": "[3]", "value": 2, "unit": "%"}, {"measurement": "IC50", "setting": "SF-295", "value": 9.6, "unit": "nM"}, {"measurement": "Activity", "setting": "[4]", "value": 3, "unit": "%"}, {"measurement": "IC50", "setting": "HCT-15", "value": 14, "unit": "nM"}, {"measurement": "inhibition in vivo at 30 mg/kg", "setting": "LOX IMVI", "value": 63, "unit": "%"}, {"measurement": "Ratio IC50", "setting": "ACHN", "value": 7}, {"measurement": "Activity", "setting": "[5]", "value": "Non-Toxic"}, {"measurement": "Activity", "setting": "[6]", "value": 8, "unit": "%"}, {"measurement": "inhibition in vivo at 60 mg/kg", "setting": "Calu-6", "value": 63, "unit": "%"}, {"measurement": "Activity", "setting": "[7]", "value": 7, "unit": "%"}, {"measurement": "inhibition in vivo at 40 mg/kg", "setting": "NCI-H460", "value": 71, "unit": "%"}, {"measurement": "Ratio IC50", "setting": "EKVX", "value": 21}, {"measurement": "inhibition in vivo at 70 mg/kg", "setting": "NCI-H69", "value": 84, "unit": "%"}, {"measurement": "inhibition in vivo at 50 mg/kg", "setting": "NCI-H522 [8]", "value": 69, "unit": "%"}, {"measurement": "Activity", "setting": "[9]", "value": "Toxic"}, {"measurement": "Activity", "setting": "[10]", "value": "Non-Toxic"}, {"measurement": "inhibition", "setting": "Tubulin (Sus scrofa)", "value": "Active"}, {"measurement": "Activity", "setting": "[11]", "value": "Non-Toxic"}, {"measurement": "Activity", "setting": "[12]", "value": 4, "unit": "%"}, {"measurement": "inhibition in vivo at 40 mg/kg", "setting": "NCI-H522 [13]", "value": 54, "unit": "%"}]}]}
